Experimental findings from ChEMBL document CHEMBL3758120, “Synthesis and Mechanism Studies of 1,3-Benzoazolyl Substituted Pyrrolo[2,3-b]pyrazine Derivatives as Nonintercalative Topoisomerase II Catalytic Inhibitors” (J Med Chem, 2016) are described below.

The source made the active and inactive calls. No cut-off for these calls is given here.

In test [1] the target is T1, DNA topoisomerase 1 (Homo sapiens) (UniProt P11387).
T1 sequence (whole entry): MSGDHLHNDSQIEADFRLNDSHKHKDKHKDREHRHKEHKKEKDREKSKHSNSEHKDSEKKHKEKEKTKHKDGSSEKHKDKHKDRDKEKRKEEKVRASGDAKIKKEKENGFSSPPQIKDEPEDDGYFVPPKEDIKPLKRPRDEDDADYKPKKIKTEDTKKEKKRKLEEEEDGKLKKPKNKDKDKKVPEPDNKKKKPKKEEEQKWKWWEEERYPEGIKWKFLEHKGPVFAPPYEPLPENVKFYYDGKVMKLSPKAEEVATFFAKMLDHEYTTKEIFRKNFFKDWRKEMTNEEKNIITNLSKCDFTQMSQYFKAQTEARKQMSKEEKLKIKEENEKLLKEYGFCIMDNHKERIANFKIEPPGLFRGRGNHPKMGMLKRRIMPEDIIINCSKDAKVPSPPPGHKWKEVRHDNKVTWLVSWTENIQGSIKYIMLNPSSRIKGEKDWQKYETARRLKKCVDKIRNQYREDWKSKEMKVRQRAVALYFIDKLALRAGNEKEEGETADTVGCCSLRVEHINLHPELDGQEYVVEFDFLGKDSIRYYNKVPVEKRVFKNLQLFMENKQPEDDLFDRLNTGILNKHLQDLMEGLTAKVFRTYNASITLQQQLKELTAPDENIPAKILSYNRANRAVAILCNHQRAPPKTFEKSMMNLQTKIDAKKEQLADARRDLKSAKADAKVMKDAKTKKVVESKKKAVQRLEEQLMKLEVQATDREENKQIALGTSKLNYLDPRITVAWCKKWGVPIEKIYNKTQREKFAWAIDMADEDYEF
The test can be described thus: Inhibition of recombinant human topoisomerase 1-mediated relaxation of supercoiled pBR322 DNA at 50 uM incubated for 30 mins by agarose gel electrophoresis. The method in brief:
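Supercoiled pBR322 relaxed by Topo I with compound, incubated 30 min at 37 °C, stopped with 1% SDS dye, run on 1% agarose 1 h at 90 V in TAE, stained and imaged under UV; camptothecin as reference.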

For test [2], the target named is T2, DNA topoisomerase 2-alpha (Homo sapiens, UniProt P11388). The test can be described thus: Inhibition of purified human topoisomerase 2-mediated relaxation of supercoiled pBR322 DNA at 20 uM incubated for 30 mins by agarose gel electrophoresis. The method in brief: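 Reactions contained 0.2 μg supercoiled pBR322 in 50 mM Tris-HCl pH 8.0, 150 mM NaCl, 10 mM MgCl2, 0.5 mM DTT, 30 μg/ml BSA, normally 2 mM ATP (1, 2 or 4 mM in ATP-competition runs). Started with 1 U human Topo II, 30 min at 37 °C, stopped with sarcosyl buffer, run on 1% agarose 1.5 h at 75 V, gel-stained and imaged under UV.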

A further test concerns A549. The test can be described thus: Antiproliferative activity against human A549 cells after 48 hrs by MTT assay. The format is functional, cell-based. Conditions: A549, 48 h. The method in brief:
(§1)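 Cells seeded at 5000 per well and left overnight, then exposed to increasing concentrations (0-50 μM) for 48 h. […] HL-60/MX2 is a mitoxantrone-selected HL-60 derivative with reduced Topo IIα/β.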
(In general: Tetrazolium assays rely on reduction of a dye to a coloured formazan, in cell work by metabolically active cells.)

For a further test, the system named is HEK293. The test is described as follows: Cytotoxicity against HEK293 cells after 48 hrs by MTT assay. The format is cell-based. Conditions: Homo sapiens, HEK293, 48 h.
Another test relates to HeLa. The test can be described thus: Antiproliferative activity against human HeLa cells after 48 hrs by MTT assay. It counts as functional, cell-based. The method in brief:
as §1

The nature of test [3]: Antiproliferative activity against human HL60/MX2 cells after 48 hrs by MTT assay. It counts as functional, cell-based. Conditions: HL60/MX2, 48 h. The method in brief: as §1
In another test the test system is HL-60. The test is described as follows: Resistance index, ratio of IC50 for human HL60/MX2 cells to IC50 for HL60 cells. It counts as functional. The method in brief: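 Resistance index calculated as MTT-derived IC50 (48 h exposure, 0-50 μM, A570 readout) in HL-60/MX2 divided by IC50 in parental HL-60.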
In another test the test system is K562. The test can be described thus: Antiproliferative activity against human K562 cells after 48 hrs by MTT assay. It counts as functional, cell-based. Conditions: K562, 48 h. The method in brief: as §1
Another test relates to Raji. The test can be described thus: Antiproliferative activity against human Raji cells after 48 hrs by MTT assay. It counts as functional, cell-based. The method in brief: as §1
A short description of test [4]: Antiproliferative activity against human MDA-MB-201 cells after 48 hrs by MTT assay. The format is functional, cell-based. The method in brief:
as §1

The nature of test [5]: Antiproliferative activity against human HL60 cells after 48 hrs by MTT assay. The format is functional, cell-based. Conditions: HL-60, 48 h. The method in brief:
as §1

For test [6], the target named is T1, DNA topoisomerase 1 (Homo sapiens). Conditions: 0.6 to 5 uM.
In test [7] the target is T2, DNA topoisomerase 2-alpha. Conditions: HL-60, 10 uM.
For test [8], the target named is T2, DNA topoisomerase 2-alpha. Conditions: 100 uM.
A further test deals with Escherichia coli. The test can be described thus: Binding affinity to Escherichia coli pBR322 DNA assessed as intercalation of pBR322 DNA at 0.1 to 100 uM by fluorescence based ethidium bromide displacement assay. The method in brief: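 Increasing concentrations added to 20 nM pBR322 plasmid with 2.5 μM ethidium bromide in 10 mM HEPES pH 7.9, 100 mM KCl, 5 mM MgCl2, 0.1 mM EDTA. Fluorescence emission spectra recorded (excitation 510 nm, emission max 595 nm) at each concentration; mAMSA used as intercalating reference.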

T2 sequence (P11388 whole entry): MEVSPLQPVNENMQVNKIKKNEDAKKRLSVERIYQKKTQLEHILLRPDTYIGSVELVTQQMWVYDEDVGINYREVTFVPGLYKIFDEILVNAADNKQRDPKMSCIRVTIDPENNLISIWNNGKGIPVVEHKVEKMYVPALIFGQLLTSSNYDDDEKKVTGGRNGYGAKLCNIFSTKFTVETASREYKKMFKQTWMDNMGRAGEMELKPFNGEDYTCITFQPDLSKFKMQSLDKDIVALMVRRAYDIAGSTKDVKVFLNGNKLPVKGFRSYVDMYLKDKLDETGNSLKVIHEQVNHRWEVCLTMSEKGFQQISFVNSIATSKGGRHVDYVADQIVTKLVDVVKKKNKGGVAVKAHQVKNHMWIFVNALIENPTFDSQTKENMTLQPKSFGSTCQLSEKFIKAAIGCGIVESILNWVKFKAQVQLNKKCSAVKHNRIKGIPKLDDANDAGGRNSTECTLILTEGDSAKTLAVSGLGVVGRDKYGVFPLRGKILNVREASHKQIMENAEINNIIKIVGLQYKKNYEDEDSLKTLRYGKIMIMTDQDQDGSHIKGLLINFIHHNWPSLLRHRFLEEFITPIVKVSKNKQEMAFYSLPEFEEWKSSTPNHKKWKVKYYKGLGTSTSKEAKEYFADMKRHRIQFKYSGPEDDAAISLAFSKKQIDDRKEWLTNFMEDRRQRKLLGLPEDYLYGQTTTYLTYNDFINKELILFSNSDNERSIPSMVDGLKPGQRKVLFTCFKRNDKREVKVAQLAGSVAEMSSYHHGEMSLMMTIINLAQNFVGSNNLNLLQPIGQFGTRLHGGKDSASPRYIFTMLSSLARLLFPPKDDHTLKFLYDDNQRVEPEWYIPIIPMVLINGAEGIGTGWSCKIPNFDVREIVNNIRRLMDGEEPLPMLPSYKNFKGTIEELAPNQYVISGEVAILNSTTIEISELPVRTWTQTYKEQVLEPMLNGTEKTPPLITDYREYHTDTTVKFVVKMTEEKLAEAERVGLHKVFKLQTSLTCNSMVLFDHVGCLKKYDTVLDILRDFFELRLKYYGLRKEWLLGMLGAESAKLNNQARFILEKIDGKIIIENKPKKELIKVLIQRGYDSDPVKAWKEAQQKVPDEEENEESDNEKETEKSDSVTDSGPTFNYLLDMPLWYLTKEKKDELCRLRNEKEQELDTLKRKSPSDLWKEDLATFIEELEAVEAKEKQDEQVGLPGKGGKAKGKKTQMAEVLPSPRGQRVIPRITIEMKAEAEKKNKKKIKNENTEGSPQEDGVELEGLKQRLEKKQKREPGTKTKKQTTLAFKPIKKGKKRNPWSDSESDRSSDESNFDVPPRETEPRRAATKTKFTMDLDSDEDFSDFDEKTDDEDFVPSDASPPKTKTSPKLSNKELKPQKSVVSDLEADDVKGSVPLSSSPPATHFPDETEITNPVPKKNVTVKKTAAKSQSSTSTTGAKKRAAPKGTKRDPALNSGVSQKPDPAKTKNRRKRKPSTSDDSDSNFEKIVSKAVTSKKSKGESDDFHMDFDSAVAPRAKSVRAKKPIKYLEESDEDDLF

`CCN(CC)CCCn1c(N)c(-c2nc3ccccc3[nH]2)c2nc(C#N)c(C#N)nc21`: the inhibition entry in [1] was “inactive”. For the same compound, the inhibition entry in test [2] is “Active”. The IC50 with A549 was found to be 25.3 µM; with HEK293 it was 7.87 µM; in the test on HeLa, 3.15 µM; in [3], 1820 nM; in the test with K562, 1800 nM; in the test on Raji it was 1870 nM. Besides, the IC50 amounted to 28.9 µM in test [4] and 730 nM in [5]. Moreover, the “Ratio IC50” value with HL-60 is recorded as 2.5.
Regarding `CCN(CC)CCCCn1c(-c2c(N)n(C)c3nc(C#N)c(C#N)nc23)nc2ccccc21`, the inhibition entry in test [2] was “Active”. Moreover, the IC50 with A549 was 13.1 µM; with HEK293 it was 8.82 µM; in the test with HeLa it was 11.8 µM; in [3] it was 3920 nM; in the test on K562, 3180 nM; in the test with Raji it was 600 nM. For the same compound, the IC50 in test [4] is 6.95 µM; in test [5], 2860 nM. In addition, the “Ratio IC50” value with HL-60 came to 1.3.
As for `COc1cc([C@@H]2c3cc4c(cc3[C@@H](O[C@@H]3O[C@@H]5CO[C@@H](C)O[C@H]5[C@H](O)[C@H]3O)[C@H]3COC(=O)[C@H]23)OCO4)cc(OC)c1O` [ETOPOSIDE], the inhibition result in [2], in test [6], in [7] and in test [8] was “Active” each time. The IC50 in the test with A549 turned out to be 6.74 µM; in the test on HEK293 it was 0.69 µM; in the test with HeLa it was 32.5 µM; in [3], 9020 nM; with K562 it was 510 nM; in the test with Raji, 1680 nM. In addition, the IC50 in test [4] was found to be 31.3 µM; in test [5], 160 nM. In addition, in the test on HL-60, the “Ratio IC50” value is 56.4.
For `CCN(CC)CCCn1c(N)c(-c2nc3ccccc3n2C)c2nc(C#N)c(C#N)nc21`, the inhibition entry in [2] is “Active”. Besides, the IC50 in the test on A549 came out at 10.7 µM; with HEK293 it was 7.24 µM; in the test on HeLa it was 12.4 µM; in test [3], 4470 nM; with K562, 3270 nM; in the test with Raji, 2220 nM. For the same compound, the results for the IC50 in [4] and in [5] were 6.75 µM and 2810 nM, respectively. For the same compound, in the test on HL-60, the “Ratio IC50” value is reported as 1.6.
In the case of `CN(C)CCCn1c(N)c(-c2nc3ccccc3[nH]2)c2nc(C#N)c(C#N)nc21`, the inhibition entry in test [1] is “inactive”. For the same compound, the inhibition result in [2] is “Active”. Moreover, the IC50 with A549 was 10.4 µM; with HEK293, 8.36 µM; in the test with HeLa, 25.9 µM; in test [3], 2390 nM; in the test on K562, 1730 nM; with Raji, 1230 nM. Also, the IC50 in [4] was found to be 1.82 µM; in test [5] it was 870 nM. In addition, the “Ratio IC50” value with HL-60 was determined as 2.7.
For the compound `COc1cc(NS(C)(=O)=O)ccc1Nc1c2ccccc2nc2ccccc12`, the inhibition entry in the test on Escherichia coli was “Active”.
For `CN(C)CCCCn1c(N)c(-c2nc3ccccc3o2)c2nc(C#N)c(C#N)nc21`, in [2], the inhibition result is “Active”. Besides, the IC50 came out at 5.47 µM in the test with A549; 6.24 µM in the test with HEK293; 1.95 µM with HeLa; 960 nM in [3]; 1380 nM in the test on K562; 9200 nM in the test with Raji. The IC50 in [4] was 6.13 µM; in test [5], 640 nM. The “Ratio IC50” value in the test on HL-60 is listed as 1.5.
With `CN(C)CCCn1c(N)c(-c2nc3ccccc3o2)c2nc(C#N)c(C#N)nc21`, the inhibition result in test [2] is “Active”. Moreover, the IC50 in the test with A549 was determined as 7.17 µM; in the test with HEK293, 5.88 µM; with HeLa it was 11.2 µM; in test [3], 1310 nM; in the test with K562, 5900 nM; in the test with Raji, 1940 nM. The IC50 in [4] came out at 5.64 µM; in [5], 390 nM. Moreover, the “Ratio IC50” value with HL-60 was determined as 3.3.
As for `CCN(CC)CCCCn1c(N)c(-c2nc3ccccc3o2)c2nc(C#N)c(C#N)nc21`, the inhibition entry in test [2] is “Active”. Further, the IC50 stood at 9.39 µM in the test with A549; 3.96 µM in the test with HEK293; 6.42 µM in the test with HeLa; 1720 nM in [3]; 1980 nM with K562; 2610 nM in the test with Raji. Besides, the IC50 in test [4] was determined as 2.71 µM; in test [5], 450 nM. Besides, the “Ratio IC50” value in the test on HL-60 was 3.8.
Turning to `CN(C)CCCn1c(N)c(-c2nc3ccccc3n2C)c2nc(C#N)c(C#N)nc21`, the inhibition entry in [2] was “Active”. Further, the IC50 in the test with A549 came to 11.7 µM; in the test with HEK293 it was 8.41 µM; in the test with HeLa, 4.32 µM; in test [3] it was 11300 nM; with K562 it was 3560 nM; in the test on Raji, 940 nM. Further, the IC50 in test [4] was 3.67 µM; in [5], 2120 nM. Moreover, the “Ratio IC50” value in the test on HL-60 is 5.3.
Consider `CN(C)CCCCn1c(N)c(-c2nc3ccccc3s2)c2nc(C#N)c(C#N)nc21`, for which, in [2], the inhibition entry was “Active”. Besides, the IC50 in the test on A549 was 35.8 µM; in the test on HEK293 it was 5.31 µM; in the test on HeLa, 18.7 µM; in test [3] it was 2140 nM; in the test on K562, 1330 nM; in the test on Raji it was 10100 nM. Further, the IC50 in test [4] is 2.74 µM; in test [5], 830 nM. Also, the “Ratio IC50” value with HL-60 is given as 2.6.
Turning to `CN(C)CCCCn1c(-c2c(N)n(C)c3nc(C#N)c(C#N)nc23)nc2ccccc21`, the inhibition entry in test [2] was “Active”. Besides, the IC50 in the test with A549 amounted to 11.2 µM; in the test with HEK293 it was 7.13 µM; with HeLa, 10.1 µM; in [3] it was 2810 nM; in the test on K562 it was 11300 nM; in the test on Raji, 1070 nM. Moreover, the IC50 is 6.48 µM in [4] and 2270 nM in [5]. Also, the “Ratio IC50” value in the test with HL-60 turned out to be 1.2.

By IC50 is commonly meant the point on the concentration scale where inhibition reaches its midpoint.
